Active and inactive are the calls of the source. The rule behind the calls is not given here.
test system: HepG2; assay: Toxicity against human HepG2 cells assessed as effect on cell growth at 100 nM to 1 uM; type: cell-based; conditions: hepg2, 0.1 µM

SMILES	Activity
CO[C@H]1CC2=C(C(=O)C[C@@H](c3ccccc3)O2)[C@H]2CC(=O)O[C@@H]12 [7-O-METHYLCRYPTOCHINONE A]	Non-toxic
CO[C@H]1CC2=C(C(=O)C[C@@H](c3ccccc3)O2)[C@@H]2CC(=O)O[C@H]12 [7-O-METHYLCRYPTOCHINONE B]	Non-toxic
O=C1C[C@@H]2C3=C(C[C@H](O)[C@@H]2O1)O[C@H](c1ccccc1)CC3=O [CRYPTOCHINONE A]	Non-toxic
O=C1C[C@H]2C3=C(C[C@H](O)[C@H]2O1)O[C@H](c1ccccc1)CC3=O [CRYPTOCHINONE B]	Non-toxic

molecular target: T1, Bile acid receptor (Homo sapiens) (UniProt Q96RI1); assay: (§1) Agonist activity at GAL4 DNA binding domain tagged FXR ligand binding domain (unknown origin) expressed in human HepG2 cells assessed as receptor transactivation measured by relative luciferase activity at 1 uM by luciferase reporter gene based mammalian one-hybrid assay relative to untreated control; type: cell-based; conditions: not given
T1 sequence (whole entry): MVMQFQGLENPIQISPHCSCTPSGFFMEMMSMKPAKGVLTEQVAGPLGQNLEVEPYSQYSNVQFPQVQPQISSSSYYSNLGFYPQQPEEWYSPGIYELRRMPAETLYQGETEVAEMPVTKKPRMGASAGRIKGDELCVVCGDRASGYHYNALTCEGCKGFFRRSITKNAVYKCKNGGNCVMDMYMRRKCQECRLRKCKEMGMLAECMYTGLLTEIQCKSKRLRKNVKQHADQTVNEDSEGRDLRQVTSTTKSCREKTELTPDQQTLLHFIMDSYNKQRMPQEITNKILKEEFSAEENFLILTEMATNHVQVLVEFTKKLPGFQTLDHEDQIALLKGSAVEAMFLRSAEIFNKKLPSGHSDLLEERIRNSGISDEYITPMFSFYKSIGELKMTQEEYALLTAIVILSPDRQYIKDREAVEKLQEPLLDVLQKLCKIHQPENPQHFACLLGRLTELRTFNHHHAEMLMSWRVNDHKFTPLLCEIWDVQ
How it was run: (§2)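 HepG2 cells seeded at 1 × 10^5 cells/well in phenol red-free DMEM with 10% charcoal-stripped FBS and penicillin/streptomycin. Next day transfected with pGAL4-FXR LBD (2 µg), pG5-luc (6 µg) and pCMV-β-gal normalizer (1 µg). Treated 48 h at 100 nM–10 µM, DMSO vehicle, 10 µM CDCA reference. Luciferase/β-gal ratio expressed relative to DMSO (=1); at least triplicate.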

fold change (FC)	SMILES
1.5	CO[C@H]1CC2=C(C(=O)C[C@@H](c3ccccc3)O2)[C@H]2CC(=O)O[C@@H]12 [7-O-METHYLCRYPTOCHINONE A]
1.5	CO[C@H]1CC2=C(C(=O)C[C@@H](c3ccccc3)O2)[C@@H]2CC(=O)O[C@H]12 [7-O-METHYLCRYPTOCHINONE B]
1.5	O=C1C[C@@H]2C3=C(C[C@H](O)[C@@H]2O1)O[C@H](c1ccccc1)CC3=O [CRYPTOCHINONE A]
1.5	O=C1C[C@H]2C3=C(C[C@H](O)[C@H]2O1)O[C@H](c1ccccc1)CC3=O [CRYPTOCHINONE B]

molecular target: T1, Bile acid receptor (Homo sapiens); assay: as §1, with “100 nM” for “1 uM”; type: cell-based; conditions: not given; how it was run: as §2

Activity	SMILES
inactive	CO[C@H]1CC2=C(C(=O)C[C@@H](c3ccccc3)O2)[C@H]2CC(=O)O[C@@H]12 [7-O-METHYLCRYPTOCHINONE A]
inactive	CO[C@H]1CC2=C(C(=O)C[C@@H](c3ccccc3)O2)[C@@H]2CC(=O)O[C@H]12 [7-O-METHYLCRYPTOCHINONE B]
inactive	O=C1C[C@@H]2C3=C(C[C@H](O)[C@@H]2O1)O[C@H](c1ccccc1)CC3=O [CRYPTOCHINONE A]
inactive	O=C1C[C@H]2C3=C(C[C@H](O)[C@H]2O1)O[C@H](c1ccccc1)CC3=O [CRYPTOCHINONE B]

molecular target: T1, Bile acid receptor (Homo sapiens); assay: Agonist activity at […] (unknown origin) expressed in human HepG2 cells co-expressing human SHP gene promoter assessed as transactivation of SHP promoter driven luciferase activity at 1 uM relative to untreated control; type: cell-based; conditions: not given

fold change (FC)	SMILES
3	CO[C@H]1CC2=C(C(=O)C[C@@H](c3ccccc3)O2)[C@H]2CC(=O)O[C@@H]12 [7-O-METHYLCRYPTOCHINONE A]
3	CO[C@H]1CC2=C(C(=O)C[C@@H](c3ccccc3)O2)[C@@H]2CC(=O)O[C@H]12 [7-O-METHYLCRYPTOCHINONE B]

molecular target: T1, Bile acid receptor (Homo sapiens); assay: Agonist activity at […] (unknown origin) expressed in human HepG2 cells co-expressing human SHP gene promoter assessed as transactivation of SHP promoter driven luciferase activity at 100 nM relative to untreated control; type: cell-based; conditions: not given

Activity	SMILES
Active	CO[C@H]1CC2=C(C(=O)C[C@@H](c3ccccc3)O2)[C@H]2CC(=O)O[C@@H]12 [7-O-METHYLCRYPTOCHINONE A]
Active	CO[C@H]1CC2=C(C(=O)C[C@@H](c3ccccc3)O2)[C@@H]2CC(=O)O[C@H]12 [7-O-METHYLCRYPTOCHINONE B]

molecular target: T1, Bile acid receptor (Homo sapiens); assay: Agonist activity at […] (unknown origin) expressed in human HepG2 cells co-expressing human SHP gene promoter assessed as transactivation of SHP promoter driven luciferase activity at 100 nM to 10 uM relative to untreated control; type: cell-based; conditions: not given

Activity	SMILES
Active	O=C1C[C@@H]2C3=C(C[C@H](O)[C@@H]2O1)O[C@H](c1ccccc1)CC3=O [CRYPTOCHINONE A]
Active	O=C1C[C@H]2C3=C(C[C@H](O)[C@H]2O1)O[C@H](c1ccccc1)CC3=O [CRYPTOCHINONE B]

molecular target: T2, Peroxisome proliferator-activated receptor gamma (Homo sapiens) (UniProt P37231); assay: Agonist activity at PPARgamma (unknown origin) by receptor transactivation assay; conditions: not given
T2 sequence (whole entry): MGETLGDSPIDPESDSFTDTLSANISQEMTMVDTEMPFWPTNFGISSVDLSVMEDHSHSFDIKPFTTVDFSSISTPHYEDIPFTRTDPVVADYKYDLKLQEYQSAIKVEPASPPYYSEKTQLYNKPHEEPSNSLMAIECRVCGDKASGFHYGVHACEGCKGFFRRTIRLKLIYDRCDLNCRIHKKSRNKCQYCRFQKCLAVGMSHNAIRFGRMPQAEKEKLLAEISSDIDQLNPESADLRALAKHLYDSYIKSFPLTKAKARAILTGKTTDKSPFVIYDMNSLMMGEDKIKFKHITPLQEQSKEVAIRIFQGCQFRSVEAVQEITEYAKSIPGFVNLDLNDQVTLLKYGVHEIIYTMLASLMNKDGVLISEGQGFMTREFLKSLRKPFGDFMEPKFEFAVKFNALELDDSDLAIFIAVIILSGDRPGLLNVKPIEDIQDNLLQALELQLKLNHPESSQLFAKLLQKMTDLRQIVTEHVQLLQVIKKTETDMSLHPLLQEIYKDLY

Activity	SMILES
inactive	CO[C@H]1CC2=C(C(=O)C[C@@H](c3ccccc3)O2)[C@H]2CC(=O)O[C@@H]12 [7-O-METHYLCRYPTOCHINONE A]
inactive	CO[C@H]1CC2=C(C(=O)C[C@@H](c3ccccc3)O2)[C@@H]2CC(=O)O[C@H]12 [7-O-METHYLCRYPTOCHINONE B]
inactive	O=C1C[C@@H]2C3=C(C[C@H](O)[C@@H]2O1)O[C@H](c1ccccc1)CC3=O [CRYPTOCHINONE A]
inactive	O=C1C[C@H]2C3=C(C[C@H](O)[C@H]2O1)O[C@H](c1ccccc1)CC3=O [CRYPTOCHINONE B]

molecular target: T1, Bile acid receptor (Homo sapiens); assay: Agonist activity at […] (unknown origin) expressed in human HepG2 cells co-expressing rat CYP7A1 gene promoter assessed as transrepression of CYP7A1 promoter driven luciferase activity relative to untreated control; type: cell-based; conditions: not given
How it was run: (§3)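 Transient transfection of HepG2 cells (1 × 10^5/well; phenol red-free DMEM, 10% charcoal-stripped FBS, pen/strep) with pCMV-FXR (2 µg), rat CYP7A1 promoter reporter prCYP7A1-luc (6 µg) and pCMV-β-gal (1 µg). After 48 h exposure to 100 nM–10 µM, lysate luciferase was normalized to β-gal and expressed relative to DMSO (=1). 10 µM CDCA reference; at least three determinations.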

Activity	SMILES
Dose-dependent effect	CO[C@H]1CC2=C(C(=O)C[C@@H](c3ccccc3)O2)[C@H]2CC(=O)O[C@@H]12 [7-O-METHYLCRYPTOCHINONE A]
Dose-dependent effect	CO[C@H]1CC2=C(C(=O)C[C@@H](c3ccccc3)O2)[C@@H]2CC(=O)O[C@H]12 [7-O-METHYLCRYPTOCHINONE B]
Dose-dependent effect	O=C1C[C@@H]2C3=C(C[C@H](O)[C@@H]2O1)O[C@H](c1ccccc1)CC3=O [CRYPTOCHINONE A]
Dose-dependent effect	O=C1C[C@H]2C3=C(C[C@H](O)[C@H]2O1)O[C@H](c1ccccc1)CC3=O [CRYPTOCHINONE B]

molecular target: T1, Bile acid receptor (Homo sapiens); assay: Agonist activity at […] (unknown origin) expressed in human HepG2 cells co-expressing rat CYP7A1 gene promoter assessed as transrepression of CYP7A1 promoter driven luciferase activity at 1 uM relative to untreated control; type: cell-based; conditions: not given; how it was run: as §3

Activity	SMILES
inactive	CO[C@H]1CC2=C(C(=O)C[C@@H](c3ccccc3)O2)[C@H]2CC(=O)O[C@@H]12 [7-O-METHYLCRYPTOCHINONE A]
inactive	CO[C@H]1CC2=C(C(=O)C[C@@H](c3ccccc3)O2)[C@@H]2CC(=O)O[C@H]12 [7-O-METHYLCRYPTOCHINONE B]
Active	O=C1C[C@@H]2C3=C(C[C@H](O)[C@@H]2O1)O[C@H](c1ccccc1)CC3=O [CRYPTOCHINONE A]
Active	O=C1C[C@H]2C3=C(C[C@H](O)[C@H]2O1)O[C@H](c1ccccc1)CC3=O [CRYPTOCHINONE B]

molecular target: T1, Bile acid receptor (Homo sapiens); assay: Agonist activity at […] (unknown origin) expressed in human HepG2 cells co-expressing rat CYP7A1 gene promoter assessed as transrepression of CYP7A1 promoter driven luciferase activity at 100 nM relative to untreated control; type: cell-based; conditions: not given; how it was run: as §3

Activity	SMILES
inactive	CO[C@H]1CC2=C(C(=O)C[C@@H](c3ccccc3)O2)[C@H]2CC(=O)O[C@@H]12 [7-O-METHYLCRYPTOCHINONE A]
inactive	CO[C@H]1CC2=C(C(=O)C[C@@H](c3ccccc3)O2)[C@@H]2CC(=O)O[C@H]12 [7-O-METHYLCRYPTOCHINONE B]
inactive	O=C1C[C@@H]2C3=C(C[C@H](O)[C@@H]2O1)O[C@H](c1ccccc1)CC3=O [CRYPTOCHINONE A]
inactive	O=C1C[C@H]2C3=C(C[C@H](O)[C@H]2O1)O[C@H](c1ccccc1)CC3=O [CRYPTOCHINONE B]

molecular target: T1, Bile acid receptor (Homo sapiens); assay: Agonist activity at […] (unknown origin) expressed in human HepG2 cells co-expressing human PLTP gene promoter assessed as transactivation of PLTP promoter driven luciferase activity relative to untreated control; type: cell-based; conditions: not given

Activity	SMILES
Dose-dependent effect	CO[C@H]1CC2=C(C(=O)C[C@@H](c3ccccc3)O2)[C@H]2CC(=O)O[C@@H]12 [7-O-METHYLCRYPTOCHINONE A]
Dose-dependent effect	CO[C@H]1CC2=C(C(=O)C[C@@H](c3ccccc3)O2)[C@@H]2CC(=O)O[C@H]12 [7-O-METHYLCRYPTOCHINONE B]
Dose-dependent effect	O=C1C[C@@H]2C3=C(C[C@H](O)[C@@H]2O1)O[C@H](c1ccccc1)CC3=O [CRYPTOCHINONE A]
Dose-dependent effect	O=C1C[C@H]2C3=C(C[C@H](O)[C@H]2O1)O[C@H](c1ccccc1)CC3=O [CRYPTOCHINONE B]

molecular target: T1, Bile acid receptor (Homo sapiens); assay: Agonist activity at […] (unknown origin) expressed in human HepG2 cells co-expressing human PLTP gene promoter assessed as transactivation of PLTP promoter driven luciferase activity at 100 nM relative to untreated control; type: cell-based; conditions: not given
How it was run: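 HepG2 cells (1 × 10^5 cells/well, phenol red-free DMEM, 10% charcoal-stripped FBS, pen/strep) transfected the next day with wild-type FXR plasmid pCMV-FXR (2 µg), pPLTP-Luc reporter (6 µg) and pCMV-β-gal (1 µg). Dosed 48 h at 100 nM–10 µM. Luciferase normalized to β-gal, expressed relative to DMSO (=1), 10 µM CDCA reference; mean ± SD of ≥3 determinations.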

Activity	SMILES
inactive	CO[C@H]1CC2=C(C(=O)C[C@@H](c3ccccc3)O2)[C@H]2CC(=O)O[C@@H]12 [7-O-METHYLCRYPTOCHINONE A]
inactive	CO[C@H]1CC2=C(C(=O)C[C@@H](c3ccccc3)O2)[C@@H]2CC(=O)O[C@H]12 [7-O-METHYLCRYPTOCHINONE B]
inactive	O=C1C[C@@H]2C3=C(C[C@H](O)[C@@H]2O1)O[C@H](c1ccccc1)CC3=O [CRYPTOCHINONE A]
inactive	O=C1C[C@H]2C3=C(C[C@H](O)[C@H]2O1)O[C@H](c1ccccc1)CC3=O [CRYPTOCHINONE B]

molecular target: T1, Bile acid receptor (Homo sapiens); assay: Agonist activity at […] (unknown origin) expressed in human HepG2 cells co-expressing rat CYP7A1 gene promoter assessed as transrepression of CYP7A1 promoter driven luciferase activity at 10 uM relative to untreated control; type: cell-based; conditions: not given; how it was run: as §3

inhibition [%]	SMILES
60	CO[C@H]1CC2=C(C(=O)C[C@@H](c3ccccc3)O2)[C@H]2CC(=O)O[C@@H]12 [7-O-METHYLCRYPTOCHINONE A]
60	CO[C@H]1CC2=C(C(=O)C[C@@H](c3ccccc3)O2)[C@@H]2CC(=O)O[C@H]12 [7-O-METHYLCRYPTOCHINONE B]
60	O=C1C[C@@H]2C3=C(C[C@H](O)[C@@H]2O1)O[C@H](c1ccccc1)CC3=O [CRYPTOCHINONE A]
60	O=C1C[C@H]2C3=C(C[C@H](O)[C@H]2O1)O[C@H](c1ccccc1)CC3=O [CRYPTOCHINONE B]
